Experimental findings from ChEMBL document CHEMBL1142981, “Identification and synthesis of a novel selective partial PPARdelta agonist with full efficacy on lipid metabolism in vitro and in vivo” (J Med Chem, 2007) are described below.

A word on the EC50: it is the concentration needed to bring the measured effect to its halfway point. In general, bioavailability refers to the share of a dose that reaches the circulation, judged against a reference dose that is usually intravenous. In general, Cmax refers to the peak of the concentration-time curve.

In series [1] the target is T1, Peroxisome proliferator-activated receptor alpha (Homo sapiens, UniProt Q07869).
T1 sequence (Q07869 whole entry): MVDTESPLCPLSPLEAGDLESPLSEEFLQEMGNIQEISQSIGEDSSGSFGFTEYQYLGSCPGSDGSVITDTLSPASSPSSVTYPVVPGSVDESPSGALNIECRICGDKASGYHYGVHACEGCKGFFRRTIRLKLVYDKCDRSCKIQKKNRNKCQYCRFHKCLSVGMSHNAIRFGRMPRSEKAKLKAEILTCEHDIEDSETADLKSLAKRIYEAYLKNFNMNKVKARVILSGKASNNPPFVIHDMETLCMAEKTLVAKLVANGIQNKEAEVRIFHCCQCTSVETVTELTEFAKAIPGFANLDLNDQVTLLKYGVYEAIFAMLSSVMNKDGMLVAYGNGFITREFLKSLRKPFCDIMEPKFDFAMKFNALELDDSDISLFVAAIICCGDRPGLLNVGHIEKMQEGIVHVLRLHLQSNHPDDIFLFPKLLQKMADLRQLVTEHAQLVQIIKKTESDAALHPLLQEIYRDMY
The experiment in a line: Activity at human liver PPAR alpha expressed in HEK293 cells by PPAR-GAL4 transactivation assay. Format: cell-based.

Series [2] concerns Mus musculus. The experiment in a line: Decrease in LDL level in human ApoB100/CETP transgenic mouse at 10 mg/kg, po after 6 weeks relative to control. Format: functional. Set-up: scale not given: the % may be the effect or the level left.
Series [3] has as its system Mus musculus. The experiment in a line: Increase in total cholesterol level in human ApoB100/CETP transgenic mouse at 20 mg/kg, po after 6 weeks relative to control. Format: functional.
Series [4] deals with L6. The experiment in a line: Effect on glucose oxidation in rat L6 cells. Format: functional, cell-based. The essentials:
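Differentiated rat L6 cells handled as for the fatty acid oxidation assay, with tritiated palmitate replaced by 10 µCi/mL [5-3H]-D-glucose; oxidation measured as 3H-H2O released into medium after TCA stop, collected by overnight equilibration at 50 °C and scintillation counting. FCCP served as positive control.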

The nature of series [5]: Oral bioavailability in Sprague-Dawley rat at 2.06 mg/kg. Format: ADME, organism-based. The conditions noted are these: in vivo. In short, it runs like this:
(§1)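 Male SD rats received a single p.o. or i.v. dose (n = 8 per route) in 5% ethanol, 10% HPCD and phosphate buffer, pH 7.5-8.0. At 5, 15, 30, 60, 90, 120, 240 and 360 min one rat was sacrificed per time point. EDTA plasma was assayed by high turbulence LC-MS/MS. Cmax and bioavailability were taken from oral dosing; volume of distribution is at steady state.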

Series [6] has as its system Mus musculus. The experiment in a line: Increase in HDL level in human ApoB100/CETP transgenic mouse at 20 mg/kg, po after 6 weeks relative to control. Format: functional.
Series [7] deals with Mus musculus. The experiment in a line: Decrease in triglycerides level in human ApoB100/CETP transgenic mouse at 5 mg/kg, po after 6 weeks relative to control. Format: functional. Set-up: scale not given: the % may be the effect or the level left.
For series [8], the target named is T2, Peroxisome proliferator-activated receptor delta (Mus musculus) (UniProt P35396).
T2 sequence (whole entry): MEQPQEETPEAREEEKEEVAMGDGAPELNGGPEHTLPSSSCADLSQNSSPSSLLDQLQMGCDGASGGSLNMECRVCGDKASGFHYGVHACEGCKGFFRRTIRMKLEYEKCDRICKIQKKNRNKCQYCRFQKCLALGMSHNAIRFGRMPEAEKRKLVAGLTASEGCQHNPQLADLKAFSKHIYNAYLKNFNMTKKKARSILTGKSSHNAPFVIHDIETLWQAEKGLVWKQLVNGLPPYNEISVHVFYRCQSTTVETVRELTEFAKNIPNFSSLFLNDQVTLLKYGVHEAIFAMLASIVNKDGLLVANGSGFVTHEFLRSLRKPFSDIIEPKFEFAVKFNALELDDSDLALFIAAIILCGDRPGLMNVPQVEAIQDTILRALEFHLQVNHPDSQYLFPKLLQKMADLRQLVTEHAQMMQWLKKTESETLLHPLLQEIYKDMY
The experiment in a line: (§2) Agonist activity at mouse PPAR delta expressed in HEK293 cells by PPAR-GAL4 transactivation assay. Format: functional, cell-based.

Series [9] has as its target T3, Peroxisome proliferator-activated receptor delta (Mus musculus, UniProt P35396).
T3 sequence (P35396 whole entry): T2 sequence (whole entry)
Described as §2. Format: functional, cell-based.

The subject of series [10] is Mus musculus. The experiment in a line: Increase in total ketone bodies level in human ApoB100/CETP transgenic mouse at 5 mg/kg, po after 6 weeks relative to control. Format: functional.
The subject of series [11] is Mus musculus. The experiment in a line: Increase in HDL level in human ApoB100/CETP transgenic mouse at 10 mg/kg, po after 6 weeks relative to control. Format: functional.
Series [12] is described as follows: Plasma Cmax in Sprague-Dawley rat at 2.06 mg/kg, po. Format: ADME, organism-based. Further details: dose 2.06 mg/kg, route oral. In short, it runs like this: as §1
Series [13] has as its system Mus musculus. The experiment in a line: Decrease in insulin level in human ApoB100/CETP transgenic mouse at 5 mg/kg, po after 6 weeks by ELISA relative to control. Format: functional. Set-up: scale not given: the % may be the effect or the level left. (In an ELISA, binding on a coated surface is turned into a signal by an enzyme label.)
Series [14] has as its system Mus musculus. The experiment in a line: Decrease in glucose level in human ApoB100/CETP transgenic mouse at 10 mg/kg, po after 6 weeks relative to control. Format: functional. Set-up: scale not given: the % may be the effect or the level left.
The subject of series [15] is Mus musculus. The experiment in a line: Increase in HDL level in human ApoB100/CETP transgenic mouse at 5 mg/kg, po after 6 weeks relative to control. Format: functional.
Series [16] concerns L6. The experiment in a line: Effect on increase in fatty acid oxidation in rat L6 cells relative to GW-501516. Set-up: concentration or dose not given beside the values. Format: functional. In short, it runs like this: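 Rat L6 myoblasts differentiated 5 days in 2% serum, then treated 42 h with compound (refreshed at 24 h), followed by 6 h with 0.4 mM palmitate containing [9,10-3H]-palmitic acid on 2% fatty-acid-free BSA. Stopped with 10% TCA; released 3H-H2O collected by overnight equilibration at 50 °C and counted.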

Series [17] deals with T4, Peroxisome proliferator-activated receptor alpha (Homo sapiens) (UniProt Q07869).
T4 sequence (whole entry): T1 sequence (Q07869 whole entry)
The experiment in a line: Activity at human liver PPAR alpha expressed in HEK293 cells by GAL4 transactivation assay relative to NNC61-4655. Format: cell-based.

Series [18] deals with T5, Peroxisome proliferator-activated receptor delta (Homo sapiens, UniProt Q03181).
T5 sequence (Q03181 whole entry): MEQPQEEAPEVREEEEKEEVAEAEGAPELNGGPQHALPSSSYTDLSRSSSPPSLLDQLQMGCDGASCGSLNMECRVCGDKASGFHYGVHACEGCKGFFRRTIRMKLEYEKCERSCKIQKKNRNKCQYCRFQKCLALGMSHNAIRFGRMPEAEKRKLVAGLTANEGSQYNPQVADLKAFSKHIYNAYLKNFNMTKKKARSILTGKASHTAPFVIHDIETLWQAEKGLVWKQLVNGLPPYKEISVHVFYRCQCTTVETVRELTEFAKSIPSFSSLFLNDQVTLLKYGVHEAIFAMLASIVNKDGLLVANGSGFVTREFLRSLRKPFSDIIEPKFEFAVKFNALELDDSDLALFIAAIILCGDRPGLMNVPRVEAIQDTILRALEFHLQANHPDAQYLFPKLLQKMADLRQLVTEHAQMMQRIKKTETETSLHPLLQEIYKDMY

The test system of series [19] is Mus musculus. The experiment in a line: Decrease in LDL level in human ApoB100/CETP transgenic mouse at 20 mg/kg, po after 6 weeks relative to control. Format: functional. Set-up: scale not given: the % may be the effect or the level left.
The test system of series [20] is Mus musculus. The experiment in a line: Decrease in total ketone bodies level in human ApoB100/CETP transgenic mouse at 10 mg/kg, po after 6 weeks relative to control. Format: functional. Further details: scale not given: the % may be the effect or the level left.
For series [21], the system named is Mus musculus. The experiment in a line: Decrease in total cholesterol level in human ApoB100/CETP transgenic mouse at 5 mg/kg, po after 6 weeks relative to control. Format: functional. Set-up: scale not given: the % may be the effect or the level left.

The source made the active and inactive calls. No cut-off for these calls is given here.

In the case of `O=C(O)COc1ccc(SCC=C(c2ccc(Br)cc2)c2ccc(Br)cc2)cc1Cl`, the 50% effective concentration (EC50) in series [1] is more than 10000 nM; in series [9], 300 nM; in series [18], 53 nM. Besides, the Activity is 12% in series [2]; 2% in [3]; 33% in [6]; 15% in series [7]; 167% in series [8]; 5% in [10]. The Activity in series [11] was determined as 14%; in [13] it was 11%; in series [14], 2%; in [15], 24%; in series [16] it was 109%; in series [19], 35%. For the same compound, the Activity in series [20] was 10%; in series [21] it was 19%. The outcome in series [4] was inactive. The compound further came in with a bioavailability in series [5] of 46%. Also, in series [12], the Cmax was determined as 508 ng/mL. In series [17], the Efficacy is more than 12%.
